Activity calls are given as the source filed them.
Experiments:
Curvularia lunata [1] = test: Antifungal activity against Curvularia lunata MTCC 581 assessed as zone of inhibition at 80 uM after 48 hrs by disc diffusion method; format: functional; settings: MTCC 581, 48 h, read-out: IZ
Method in brief: (§1)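 Spores from 4-day potato dextrose agar cultures, suspended in sterile water at 1.5 × 10⁵ CFU/mL. 0.2 mL was spread on potato dextrose agar. 5 mm filter-paper discs soaked with test compound were laid on the lawn. Incubation was 48 h at 28 °C, then the inhibition zone was measured in mm. Fluconazole was the positive control and acetone the negative control.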

Bacillus cereus [2] = test: Antimicrobial activity against Bacillus cereus MTCC 7350 assessed as diameter of inhibition zone at 40 uM after 24 hrs by Kirby -Baur disc diffusion method; format: functional
Method in brief: (§2)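 Kirby-Bauer disc diffusion was used. Acetone stocks (160 µM) were serially doubled down to 80, 40 and 20 µM. 4 µL of each went onto 5 mm sterile paper discs, which were dried 30 min at 50 °C. Inoculum was 1.5 × 10⁸ CFU/mL diluted to 3 × 10² CFU/mL, and 50 µL was spread on Mueller-Hinton agar. After 24 h at 37 °C the inhibition-zone diameter was measured. Ciprofloxacin served as positive control.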

Pseudomonas aeruginosa [3] = test: Antimicrobial activity against Pseudomonas aeruginosa ATCC 15499 assessed as diameter of inhibition zone at 40 uM after 24 hrs by Kirby -Baur disc diffusion method; format: functional; method in brief: as §2
Mus musculus = test: Antiinflammatory activity in mouse assessed as inhibition of carrageenan-induced increase in paw volume at 200 mg/kg administered 1 hr prior to carrageenan challenge measured after 3 hrs relative to control; format: functional
Method in brief: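 Mice were fasted 2 h and placed in groups of five. Controls received saline i.p. Phenylbutazone was given at 100 mg/kg i.p., curcumin at 200 mg/kg i.p., and derivatives at 200 mg/kg. After 1 h, 0.1 mL of 1% carrageenan in saline was injected subplantar into the right hind paw. Paw volume was followed by plethysmometer for 3 h, and % inhibition was calculated as (Vc − Vt)/Vc × 100.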

Bacillus cereus [4] = test: Antimicrobial activity against Bacillus cereus MTCC 7350 assessed as diameter of inhibition zone at 80 uM after 24 hrs by Kirby -Baur disc diffusion method; format: functional; settings: MTCC 7350, 24 h, read-out: DIZ; method in brief: as §2
Escherichia coli [5] = test: Antimicrobial activity against Escherichia coli ATCC 35218 assessed as diameter of inhibition zone at 80 uM after 24 hrs by Kirby -Baur disc diffusion method; format: functional; method in brief: as §2
Escherichia coli [6] = test: Antimicrobial activity against Escherichia coli ATCC 35218 assessed as diameter of inhibition zone at 20 uM after 24 hrs by Kirby -Baur disc diffusion method; format: functional; method in brief: as §2
QG-56 = test: Cytotoxicity against human QG56 cells after 24 hrs by MTT assay; format: functional, cell-based
Method in brief: (§3)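 The MTT assay seeded 5 × 10⁴ cells per well and grew them 24 h in RPMI 1640 with compound at 2.5–200 µM. Medium without cells was the blank and adriamycin the positive control. MTT was added for 4 h at 37 °C, formazan was solubilised, and absorbance was read at 570 nm. IC50 is the concentration that cuts viability 50% against untreated cells.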

HepG2 = test: Cytotoxicity against human HepG2 cells after 24 hrs by MTT assay; format: functional, cell-based; method in brief: as §3
Aspergillus flavus [7] = test: Antifungal activity against Aspergillus flavus MTCC 1021 assessed as zone of inhibition at 80 uM after 48 hrs by disc diffusion method; format: functional; method in brief: as §1
Pseudomonas aeruginosa [8] = test: Antimicrobial activity against Pseudomonas aeruginosa ATCC 15499 assessed as diameter of inhibition zone at 20 uM after 24 hrs by Kirby -Baur disc diffusion method; format: functional; method in brief: as §2
HCT-116 = test: Cytotoxicity against human HCT116 cells after 24 hrs by MTT assay; format: functional, cell-based; method in brief: as §3
Bacillus cereus [9] = test: Antimicrobial activity against Bacillus cereus MTCC 7350 after 24 hrs by broth micro serial dilution method; format: functional; settings: MTCC 7350, 24 h
Method in brief: (§4)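 This was broth microdilution in autoclaved Mueller-Hinton broth. 150 µL of compound per well was serially diluted […], and 50 µL of test organism was added. Plates were incubated 24 h at 37 °C and optical density was read.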

Trichoderma viride [10] = test: Antifungal activity against Trichoderma viride MTCC 1107 assessed as zone of inhibition at 80 uM after 48 hrs by disc diffusion method; format: functional; settings: MTCC 1107, 48 h, read-out: IZ; method in brief: as §1
Staphylococcus aureus [11] = test: Antimicrobial activity against Staphylococcus aureus ATCC 11632 after 24 hrs by broth micro serial dilution method; format: functional; settings: ATCC 11632, 24 h; method in brief: as §4
Pseudomonas aeruginosa [12] = test: Antimicrobial activity against Pseudomonas aeruginosa ATCC 15499 after 24 hrs by broth micro serial dilution method; format: functional; settings: ATCC 15499, 24 h; method in brief: as §4
Staphylococcus aureus [13] = test: Antimicrobial activity against Staphylococcus aureus ATCC 11632 assessed as diameter of inhibition zone at 80 uM after 24 hrs by Kirby -Baur disc diffusion method; format: functional; settings: ATCC 11632, 24 h, read-out: DIZ; method in brief: as §2
Trichoderma viride [14] = test: Antifungal activity against Trichoderma viride MTCC 1107 assessed as zone of inhibition at 40 uM after 48 hrs by disc diffusion method; format: functional; settings: MTCC 1107, 48 h, read-out: IZ; method in brief: as §1
Escherichia coli [15] = test: Antimicrobial activity against Escherichia coli ATCC 35218 assessed as diameter of inhibition zone at 40 uM after 24 hrs by Kirby -Baur disc diffusion method; format: functional; method in brief: as §2
Curvularia lunata [16] = test: Antifungal activity against Curvularia lunata MTCC 581 assessed as zone of inhibition at 20 uM after 48 hrs by disc diffusion method; format: functional; method in brief: as §1
Staphylococcus aureus [17] = test: Antimicrobial activity against Staphylococcus aureus ATCC 11632 assessed as diameter of inhibition zone at 40 uM after 24 hrs by Kirby -Baur disc diffusion method; format: functional; method in brief: as §2
Pseudomonas aeruginosa [18] = test: Antimicrobial activity against Pseudomonas aeruginosa ATCC 15499 assessed as diameter of inhibition zone at 80 uM after 24 hrs by Kirby -Baur disc diffusion method; format: functional; settings: ATCC 15499, 24 h, read-out: DIZ; method in brief: as §2
Trichoderma viride [19] = test: Antifungal activity against Trichoderma viride MTCC 1107 after 48 hrs; format: functional; settings: MTCC 1107, 48 h
HeLa = test: Cytotoxicity against human HeLa cells after 24 hrs by MTT assay; format: functional, cell-based; method in brief: as §3
Curvularia lunata [20] = test: Antifungal activity against Curvularia lunata MTCC 581 assessed as zone of inhibition at 40 uM after 48 hrs by disc diffusion method; format: functional; settings: MTCC 581, 48 h, read-out: IZ; method in brief: as §1
Aspergillus flavus [21] = test: Antifungal activity against Aspergillus flavus MTCC 1021 after 48 hrs; format: functional
Trichoderma viride [22] = test: Antifungal activity against Trichoderma viride MTCC 1107 assessed as zone of inhibition at 20 uM after 48 hrs by disc diffusion method; format: functional; method in brief: as §1
Aspergillus niger [23] = test: Antifungal activity against Aspergillus niger MTCC 1108 assessed as zone of inhibition at 80 uM after 48 hrs by disc diffusion method; format: functional; method in brief: as §1
Curvularia lunata [24] = test: Antifungal activity against Curvularia lunata MTCC 581 after 48 hrs; format: functional; settings: MTCC 581, 48 h
Escherichia coli [25] = test: Antimicrobial activity against Escherichia coli ATCC 35218 after 24 hrs by broth micro serial dilution method; format: functional; settings: ATCC 35218, 24 h; method in brief: as §4
Staphylococcus aureus [26] = test: Antimicrobial activity against Staphylococcus aureus ATCC 11632 assessed as diameter of inhibition zone at 20 uM after 24 hrs by Kirby -Baur disc diffusion method; format: functional; method in brief: as §2
Aspergillus niger [27] = test: Antifungal activity against Aspergillus niger MTCC 1108 after 48 hrs; format: functional
Bacillus cereus [28] = test: Antimicrobial activity against Bacillus cereus MTCC 7350 assessed as diameter of inhibition zone at 20 uM after 24 hrs by Kirby -Baur disc diffusion method; format: functional; method in brief: as §2
Salmonella typhi [29] = test: Antimicrobial activity against Salmonella typhi ATCC 23564 assessed as diameter of inhibition zone at 20 uM after 24 hrs by Kirby -Baur disc diffusion method; format: functional; settings: Salmonella enterica subsp. enterica serovar Typhi
Salmonella typhi [30] = test: Antimicrobial activity against Salmonella typhi ATCC 23564 assessed as diameter of inhibition zone at 80 uM after 24 hrs by Kirby -Baur disc diffusion method; format: functional, Salmonella enterica subsp. enterica serovar Typhi; settings: Salmonella enterica, ATCC 23564, 24 h; read-out: DIZ
Salmonella typhi [31] = test: Antimicrobial activity against Salmonella typhi ATCC 23564 assessed as diameter of inhibition zone at 40 uM after 24 hrs by Kirby -Baur disc diffusion method; format: functional; settings: Salmonella enterica subsp. enterica serovar Typhi
Salmonella typhi [32] = test: Antimicrobial activity against Salmonella typhi ATCC 23564 after 24 hrs by broth micro serial dilution method; format: functional, Salmonella enterica subsp. enterica serovar Typhi; settings: Salmonella enterica, ATCC 23564, 24 h

COc1cc(/C=C/c2noc(/C=C/c3ccc(O)c(OC)c3)c2/N=N/c2ccc(S(=O)(=O)Nc3cc(C)on3)cc2)ccc1O
22.5%: inhibition in vivo at 200 mg/kg (Mus musculus)
12 mm: zone of inhibition at 80 µM (Curvularia lunata [1]) | zone of inhibition at 80 µM (Trichoderma viride [10])
Not Active: IC50 (QG-56) | IC50 (HepG2) | IC50 (HCT-116) | IC50 (HeLa)
9 mm: zone of inhibition at 80 µM (Bacillus cereus [4]) | zone of inhibition at 80 µM (Escherichia coli [5]; ATCC 35218, 24 h, read-out: DIZ) | zone of inhibition at 80 µM (Staphylococcus aureus [13]) | zone of inhibition at 40 µM (Trichoderma viride [14]) | zone of inhibition at 80 µM (Pseudomonas aeruginosa [18]) | zone of inhibition at 40 µM (Curvularia lunata [20])
inactive: diameter of the inhibition zone (DIZ) (Bacillus cereus [2]) | diameter of the inhibition zone (DIZ) (Pseudomonas aeruginosa [3]) | diameter of the inhibition zone (DIZ) (Escherichia coli [6]) | inhibition zone (IZ) (Aspergillus flavus [7]) | diameter of the inhibition zone (DIZ) (Pseudomonas aeruginosa [8]) | diameter of the inhibition zone (DIZ) (Escherichia coli [15]) | inhibition zone (IZ) (Curvularia lunata [16]) | diameter of the inhibition zone (DIZ) (Staphylococcus aureus [17]) | MIC (Aspergillus flavus [21]) | inhibition zone (IZ) (Trichoderma viride [22]) | inhibition zone (IZ) (Aspergillus niger [23]) | diameter of the inhibition zone (DIZ) (Staphylococcus aureus [26]) | MIC (Aspergillus niger [27]) | diameter of the inhibition zone (DIZ) (Bacillus cereus [28])
> 80 µM: MIC (Bacillus cereus [9]) | MIC (Staphylococcus aureus [11]) | MIC (Pseudomonas aeruginosa [12]) | MIC (Trichoderma viride [19]) | MIC (Curvularia lunata [24]) | MIC (Escherichia coli [25])

COc1cc(/C=C/c2noc(/C=C/c3ccc(O)c(OC)c3)c2/N=N/c2ccc(S(=O)(=O)Nc3nc(C)cc(C)n3)cc2)ccc1O
inactive: diameter of the inhibition zone (DIZ) (Escherichia coli [5]) | inhibition zone (IZ) (Aspergillus flavus [7]) | diameter of the inhibition zone (DIZ) (Pseudomonas aeruginosa [8]) | diameter of the inhibition zone (DIZ) (Salmonella typhi [29]) | diameter of the inhibition zone (DIZ) (Salmonella typhi [31]) | diameter of the inhibition zone (DIZ) (Staphylococcus aureus [17]) | inhibition zone (IZ) (Aspergillus niger [23]) | diameter of the inhibition zone (DIZ) (Staphylococcus aureus [26]) | diameter of the inhibition zone (DIZ) (Bacillus cereus [28])
15 mm: zone of inhibition at 80 µM (Pseudomonas aeruginosa [18])
11 mm: zone of inhibition at 80 µM (Bacillus cereus [4]) | zone of inhibition at 40 µM (Trichoderma viride [14]) | zone of inhibition at 40 µM (Curvularia lunata [20])
> 80 µM: MIC (Bacillus cereus [9]) | MIC (Staphylococcus aureus [11]) | MIC (Aspergillus flavus [21]; MTCC 1021, 48 h) | MIC (Escherichia coli [25]) | MIC (Aspergillus niger [27]; MTCC 1108, 48 h) | MIC (Salmonella typhi [32])
80 µM: MIC (Pseudomonas aeruginosa [12]) | MIC (Trichoderma viride [19]) | MIC (Curvularia lunata [24])
41.9%: inhibition in vivo at 200 mg/kg (Mus musculus)
9 mm: zone of inhibition at 40 µM (Bacillus cereus [2]; MTCC 7350, 24 h, read-out: DIZ) | zone of inhibition at 20 µM (Curvularia lunata [16]; MTCC 581, 48 h, read-out: IZ) | zone of inhibition at 20 µM (Trichoderma viride [22]; MTCC 1107, 48 h, read-out: IZ)
Not Active: IC50 (QG-56) | IC50 (HepG2) | IC50 (HCT-116) | IC50 (HeLa)
12 mm: zone of inhibition at 80 µM (Staphylococcus aureus [13])
13 mm: zone of inhibition at 80 µM (Curvularia lunata [1]) | zone of inhibition at 80 µM (Trichoderma viride [10])
10 mm: zone of inhibition at 40 µM (Pseudomonas aeruginosa [3]; ATCC 15499, 24 h, read-out: DIZ) | zone of inhibition at 80 µM (Salmonella typhi [30])

Source: ChEMBL document CHEMBL2384906, “Biological activity, design, synthesis and structure activity relationship of some novel derivatives of curcumin containing sulfonamides” (Eur J Med Chem, 2013)
